Data from ChEMBL document CHEMBL1806428, “Design and synthesis of spiro derivatives of parthenin as novel anti-cancer agents” (Eur J Med Chem, 2011).
pIC50: −log10 of the molar value. Several values for one entry are separate records, joined by “and”; a condition that tells them apart may be missing. Equal entries are not always repeated.

Tests used:
PC-3 = assay: Cytotoxicity against human PC3 cells assessed as cell growth after 48 hrs by sulforhodamine B assay; type: functional, cell-based
How it was run: (§1)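 Log-phase cells seeded at 10^4/well and allowed to attach for 24 h at 37 °C, 5% CO2. Exposed for 48 h to 0.1–100 (1:10 serial dilutions), four replicate wells per condition. Fixed with cold 50% TCA for 1 h at 4 °C, stained with sulforhodamine B, dye dissolved in Tris, OD read at 540 nm. Blank-subtracted growth expressed relative to untreated cells (100%); IC50 reported.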

DU-145 = assay: Cytotoxicity against human DU145 cells assessed as cell growth after 48 hrs by sulforhodamine B assay; type: functional, cell-based; how it was run: as §1
SW-620 = assay: Cytotoxicity against human SW620 cells assessed as cell growth after 48 hrs by sulforhodamine B assay; type: functional, cell-based; how it was run: as §1
[1] = Partition coefficient, log P of the compound; type: physicochemical; conditions: octanol/water

| SMILES | pIC50 (PC-3; Homo sapiens, PC-3, 48 h) | pIC50 (PC-3; pc-3) | pIC50 (DU-145; Homo sapiens, DU-145, 48 h) | pIC50 (DU-145; du-145) | pIC50 (SW-620; Homo sapiens, SW-620, 48 h) | pIC50 (SW-620; sw-620) | logP [1] |
| --- | --- | --- | --- | --- | --- | --- | --- |
| C[C@H]1CC[C@@H]2[C@@H](OC(=O)[C@]23CC(c2ccccc2)N(c2ccccc2)O3)[C@]2(C)C(=O)C=C[C@@]12O (some centres undefined) | 5.24 | 5.05 | 5.25 | 5.19 | 5.28 | 5.22 | – |
| C[C@H]1CC[C@@H]2[C@@H](OC(=O)[C@]23CC(c2ccc([N+](=O)[O-])cc2)N(c2ccccc2)O3)[C@]2(C)C(=O)C=C[C@@]12O (mixture of isomers) | – | – | – | – | – | – | 3.15 |
| C[C@H]1CC[C@@H]2[C@@H](OC(=O)[C@]23CC(c2cccc(F)c2)N(c2ccccc2)O3)[C@]2(C)C(=O)C=C[C@@]12O (some centres undefined) | 5.32 | 5.05 | 5.30 | 5.09 | 5.32 | 5.29 | – |
| C[C@H]1CC[C@@H]2[C@@H](OC(=O)[C@]23CC(c2c(Cl)cccc2Cl)N(c2ccccc2)O3)[C@]2(C)C(=O)C=C[C@@]12O (some centres undefined) | 5.62 | 5.38 | 5.05 | 5.20 | 5.52 | 5.30 | – |
| C[C@H]1CC[C@@H]2[C@@H](OC(=O)[C@]23CC(c2ccc(Br)cc2)N(c2ccccc2)O3)[C@]2(C)C(=O)C=C[C@@]12O (mixture of isomers) | – | – | – | – | – | – | 4 |
| COc1ccc(C2C[C@@]3(ON2c2ccccc2)C(=O)O[C@@H]2[C@H]3CC[C@H](C)[C@]3(O)C=CC(=O)[C@@]23C)cc1 (mixture of isomers) | – | – | – | – | – | – | 3.25 |
| Cc1ccccc1C1C[C@@]2(ON1c1ccccc1)C(=O)O[C@@H]1[C@H]2CC[C@H](C)[C@]2(O)C=CC(=O)[C@@]12C (mixture of isomers) | – | – | – | – | – | – | 3.64 |
| C[C@H]1CC[C@@H]2[C@@H](OC(=O)[C@]23CC(c2ccc(F)cc2)N(c2ccccc2)O3)[C@]2(C)C(=O)C=C[C@@]12O (mixture of isomers) | – | – | – | – | – | – | 3.35 |
| C[C@H]1CC[C@@H]2[C@@H](OC(=O)[C@]23CC(c2ccccc2F)N(c2ccccc2)O3)[C@]2(C)C(=O)C=C[C@@]12O (some centres undefined) | 5.57 | 5.60 | 5.39 | 5.22 | 5.05 | 4.99 | – |
| COc1cccc(C2C[C@@]3(ON2c2ccccc2)C(=O)O[C@@H]2[C@H]3CC[C@H](C)[C@]3(O)C=CC(=O)[C@@]23C)c1 (mixture of isomers) | – | – | – | – | – | – | 3.25 |
| C[C@H]1CC[C@@H]2[C@@H](OC(=O)[C@]23CC(c2ccc(F)cc2)N(c2ccccc2)O3)[C@]2(C)C(=O)C=C[C@@]12O (some centres undefined) | – | 5.24 and 4.92 | 5.19 | 5.30 | 5.14 | 5.22 | – |
| C[C@H]1CC[C@@H]2[C@@H](OC(=O)[C@]23CC(c2ccc(Br)cc2)N(c2ccccc2)O3)[C@]2(C)C(=O)C=C[C@@]12O (some centres undefined) | – | 5.24 and 5.64 | 5.28 | 5.38 | 5.17 | 5.09 | – |
| C[C@H]1CC[C@@H]2[C@@H](OC(=O)[C@]23CC(c2cccc(F)c2)N(c2ccccc2)O3)[C@]2(C)C(=O)C=C[C@@]12O (mixture of isomers) | – | – | – | – | – | – | 3.35 |
| C[C@H]1CC[C@@H]2[C@@H](OC(=O)[C@]23CC(c2cccc(Cl)c2)N(c2ccccc2)O3)[C@]2(C)C(=O)C=C[C@@]12O (some centres undefined) | 5.09 | 4.92 | 5.13 | 5.22 | 5.21 | 4.98 | – |
| C[C@H]1CC[C@@H]2[C@@H](OC(=O)[C@]23CC(c2c(Cl)cccc2Cl)N(c2ccccc2)O3)[C@]2(C)C(=O)C=C[C@@]12O (mixture of isomers) | – | – | – | – | – | – | 4.45 |
| C[C@H]1CC[C@@H]2[C@@H](OC(=O)[C@]23CC(c2ccccc2Cl)N(c2ccccc2)O3)[C@]2(C)C(=O)C=C[C@@]12O (mixture of isomers) | – | – | – | – | – | – | 3.87 |

| SMILES | pIC50 (PC-3; Homo sapiens, PC-3, 48 h) | pIC50 (PC-3; pc-3) | pIC50 (DU-145; Homo sapiens, DU-145, 48 h) | pIC50 (DU-145; du-145) | pIC50 (SW-620; Homo sapiens, SW-620, 48 h) | pIC50 (SW-620; sw-620) | logP [1] |
| --- | --- | --- | --- | --- | --- | --- | --- |
| C[C@H]1CC[C@@H]2[C@@H](OC(=O)[C@]23CC(c2ccc(C#N)cc2)N(c2ccccc2)O3)[C@]2(C)C(=O)C=C[C@@]12O (some centres undefined) | 5.32 | 5.04 | 5.30 | 5.15 | 5.32 | 5.30 | – |
| COc1ccc(C2C[C@@]3(ON2c2ccccc2)C(=O)O[C@@H]2[C@H]3CC[C@H](C)[C@]3(O)C=CC(=O)[C@@]23C)cc1Br (mixture of isomers) | – | – | – | – | – | – | 3.98 |
| C[C@H]1CC[C@@H]2[C@@H](OC(=O)[C@]23CC(c2ccccc2Cl)N(c2ccccc2)O3)[C@]2(C)C(=O)C=C[C@@]12O (some centres undefined) | 5.46 | 5.20 | 5.22 | 5.39 | 5.26 | 5.04 | – |
| C[C@H]1CC[C@@H]2[C@@H](OC(=O)[C@]23CC(c2ccccc2F)N(c2ccccc2)O3)[C@]2(C)C(=O)C=C[C@@]12O (mixture of isomers) | – | – | – | – | – | – | 3.35 |
| C[C@H]1CC[C@@H]2[C@@H](OC(=O)[C@]23CC(c2ccc(Cl)cc2)N(c2ccccc2)O3)[C@]2(C)C(=O)C=C[C@@]12O (some centres undefined) | 5.11 | 4.92 | 5.15 | 5.22 | 5.12 | 5.29 | – |
| C[C@H]1CC[C@@H]2[C@@H](OC(=O)[C@]23CC(c2c(F)c(F)c(F)c(F)c2F)N(c2ccccc2)O3)[C@]2(C)C(=O)C=C[C@@]12O (some centres undefined) | 5.25 | 5.30 | 5.03 | 5.21 | 5.52 | 5.26 | – |
| C[C@H]1CC[C@@H]2[C@@H](OC(=O)[C@]23CC(c2ccc(C#N)cc2)N(c2ccccc2)O3)[C@]2(C)C(=O)C=C[C@@]12O (mixture of isomers) | – | – | – | – | – | – | 2.94 |
| C[C@H]1CC[C@@H]2[C@@H](OC(=O)[C@]23CC(c2c(F)cccc2F)N(c2ccccc2)O3)[C@]2(C)C(=O)C=C[C@@]12O (mixture of isomers) | – | – | – | – | – | – | 3.42 |
| Cc1ccccc1C1C[C@@]2(ON1c1ccccc1)C(=O)O[C@@H]1[C@H]2CC[C@H](C)[C@]2(O)C=CC(=O)[C@@]12C (some centres undefined) | 4.82 | – | 5.35 | 5.29 | 4.92 | 5.05 | – |
| C[C@H]1CC[C@@H]2[C@@H](OC(=O)[C@]23CC(c2c(F)cccc2F)N(c2ccccc2)O3)[C@]2(C)C(=O)C=C[C@@]12O (some centres undefined) | 5.60 | 5.64 | 4.92 | 5.05 | 5.30 | 5.14 | – |
| COc1ccc(C2C[C@@]3(ON2c2ccccc2)C(=O)O[C@@H]2[C@H]3CC[C@H](C)[C@]3(O)C=CC(=O)[C@@]23C)cc1Br (some centres undefined) | 5.24 | 5.09 | 5.20 | 5.27 | 5.17 | 5.05 | – |
| C[C@H]1CC[C@@H]2[C@@H](OC(=O)[C@]23CC(c2ccc([N+](=O)[O-])cc2)N(c2ccccc2)O3)[C@]2(C)C(=O)C=C[C@@]12O (some centres undefined) | 5.08 | 5.03 | 5.25 | 5.22 | 5.24 | 5.29 | – |
| C[C@H]1CC[C@@H]2[C@@H](OC(=O)[C@]23CC(c2ccccc2)N(c2ccccc2)O3)[C@]2(C)C(=O)C=C[C@@]12O (mixture of isomers) | – | – | – | – | – | – | 3.19 |
| Cc1ccc(C2C[C@@]3(ON2c2ccccc2)C(=O)O[C@@H]2[C@H]3CC[C@H](C)[C@]3(O)C=CC(=O)[C@@]23C)cc1 (some centres undefined) | 5.07 | 5.04 | 5.09 | 5.20 | 5.06 | 5.05 | – |
| COc1cccc(C2C[C@@]3(ON2c2ccccc2)C(=O)O[C@@H]2[C@H]3CC[C@H](C)[C@]3(O)C=CC(=O)[C@@]23C)c1 (some centres undefined) | 4.92 | 5.05 | 5.00 | 4.96 | 5.12 | 5.18 | – |
| COc1ccc(C2C[C@@]3(ON2c2ccccc2)C(=O)O[C@@H]2[C@H]3CC[C@H](C)[C@]3(O)C=CC(=O)[C@@]23C)cc1 (some centres undefined) | 5.24 | 5.22 | 5.19 | 5.15 | 5.14 | 5.38 | – |
